Measured values published in ChEMBL document CHEMBL1126803, “Stereospecific and selective 5-HT2 antagonism in a series of 5-substituted trans-1-piperazino-3-phenylindans” (J Med Chem, 1993).

Key:
[1] = organism: Rattus norvegicus; experiment: Inhibition of quipazine-induced head twitches in rats after 2 hrs of pretreatment; type: functional
In short: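 Test drug was given sc or po to rats 2 or 24 h before quipazine (15 µmol/kg, sc). Head twitches were counted 30-40 min after quipazine, at least four animals per dose. Counts were expressed as percent of a quipazine-only control group.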

[2] = target: Serotonin 2 (5-HT2) receptor (Rattus norvegicus, UniProt P30994+P08909+P14842); experiment: Displacement of [3H]ketanserin from 5-hydroxytryptamine 2 receptor in rat cortical membranes; type: cell membranes, Membrane
In short: (§1)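 Radioligand displacement from rat brain membranes: 3H-ketanserin on cortical membranes (5-HT2), 3H-prazosin on whole brain membranes (alpha1), 3H-spiperone on striatal membranes (D2). Two full concentration-effect curves per compound, each with five test drug concentrations in triplicate spanning three decades. IC50 estimated from curves on a log-concentration scale. Outliers beyond 3 times the sd-ratio were discarded after extra determinations.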

[3] = target: T1, Adrenergic receptor alpha-1 (Rattus norvegicus, UniProt P15823+P23944+P43140); experiment: Displacement of [3H]prazosin from alpha-1 adrenoceptors in whole rat brain membranes; type: cell membranes; in short: as §1
T1 sequence (P15823 whole entry): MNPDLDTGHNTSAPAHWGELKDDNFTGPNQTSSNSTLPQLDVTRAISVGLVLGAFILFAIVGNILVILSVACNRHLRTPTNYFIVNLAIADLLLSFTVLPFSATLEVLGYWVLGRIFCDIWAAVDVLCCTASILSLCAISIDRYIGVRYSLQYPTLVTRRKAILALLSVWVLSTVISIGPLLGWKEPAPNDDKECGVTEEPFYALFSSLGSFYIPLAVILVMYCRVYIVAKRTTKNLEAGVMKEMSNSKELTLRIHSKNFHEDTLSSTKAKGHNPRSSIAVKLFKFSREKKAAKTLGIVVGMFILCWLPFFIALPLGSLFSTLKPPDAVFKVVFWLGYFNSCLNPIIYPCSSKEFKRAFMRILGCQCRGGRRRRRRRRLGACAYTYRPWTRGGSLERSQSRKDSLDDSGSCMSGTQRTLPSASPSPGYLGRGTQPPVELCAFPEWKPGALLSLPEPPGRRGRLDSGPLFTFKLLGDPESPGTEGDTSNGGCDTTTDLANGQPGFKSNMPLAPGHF
T1 sequence (P23944 whole entry): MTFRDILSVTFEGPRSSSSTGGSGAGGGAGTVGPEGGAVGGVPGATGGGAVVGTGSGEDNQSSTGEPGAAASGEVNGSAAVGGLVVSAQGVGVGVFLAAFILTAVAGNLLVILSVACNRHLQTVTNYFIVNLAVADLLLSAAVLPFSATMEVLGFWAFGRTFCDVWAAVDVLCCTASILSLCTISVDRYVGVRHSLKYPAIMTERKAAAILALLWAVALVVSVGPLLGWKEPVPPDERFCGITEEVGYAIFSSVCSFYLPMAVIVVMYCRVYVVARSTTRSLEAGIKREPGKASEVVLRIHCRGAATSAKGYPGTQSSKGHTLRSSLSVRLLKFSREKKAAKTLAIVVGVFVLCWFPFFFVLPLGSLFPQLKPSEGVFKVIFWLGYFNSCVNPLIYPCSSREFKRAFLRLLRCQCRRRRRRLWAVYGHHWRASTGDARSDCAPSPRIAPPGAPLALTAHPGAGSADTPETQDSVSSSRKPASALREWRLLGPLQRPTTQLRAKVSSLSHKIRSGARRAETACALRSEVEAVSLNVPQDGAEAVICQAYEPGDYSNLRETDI
T1 sequence (P43140 whole entry): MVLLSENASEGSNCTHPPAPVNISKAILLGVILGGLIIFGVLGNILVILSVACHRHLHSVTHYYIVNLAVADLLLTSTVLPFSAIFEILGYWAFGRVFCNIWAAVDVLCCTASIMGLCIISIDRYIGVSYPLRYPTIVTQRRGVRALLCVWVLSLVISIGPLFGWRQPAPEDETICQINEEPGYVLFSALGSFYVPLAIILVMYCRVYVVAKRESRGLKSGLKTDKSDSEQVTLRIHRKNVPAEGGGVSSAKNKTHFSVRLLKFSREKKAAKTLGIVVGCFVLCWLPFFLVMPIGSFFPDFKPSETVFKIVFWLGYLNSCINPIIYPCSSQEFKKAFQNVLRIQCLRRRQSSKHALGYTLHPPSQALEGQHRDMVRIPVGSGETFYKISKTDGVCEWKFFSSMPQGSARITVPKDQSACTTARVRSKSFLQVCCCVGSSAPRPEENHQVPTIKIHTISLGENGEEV

[4] = target: D(2) dopamine receptor (Rattus norvegicus, UniProt P61169); experiment: Displacement of [3H]spiperone from dopamine D2 receptors in rat striatal membranes; type: cell membranes, Membrane; in short: as §1
[5] = Rattus norvegicus, read-out: ED50

Chain of D(2) dopamine receptor (P61169 whole entry): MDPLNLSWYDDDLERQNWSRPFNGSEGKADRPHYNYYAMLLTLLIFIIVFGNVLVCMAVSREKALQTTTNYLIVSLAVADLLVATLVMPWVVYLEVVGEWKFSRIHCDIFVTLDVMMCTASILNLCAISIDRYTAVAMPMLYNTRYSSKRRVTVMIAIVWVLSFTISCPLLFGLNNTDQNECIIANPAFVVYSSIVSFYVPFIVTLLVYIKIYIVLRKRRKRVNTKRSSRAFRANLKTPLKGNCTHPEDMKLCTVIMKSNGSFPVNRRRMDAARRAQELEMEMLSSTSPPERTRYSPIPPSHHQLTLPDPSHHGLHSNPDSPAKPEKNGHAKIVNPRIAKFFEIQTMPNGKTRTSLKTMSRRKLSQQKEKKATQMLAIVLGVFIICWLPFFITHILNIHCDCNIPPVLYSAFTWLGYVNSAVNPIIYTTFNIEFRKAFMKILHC

| Compound | IC50 [2] [nM] | IC50 [3] [nM] | IC50 [4] [nM] | ED50 [1, 5] [µmol/kg] | ED50 [1] [µM/kg] |
| --- | --- | --- | --- | --- | --- |
| CC(C)N1CCN(CCN2CCN(C3CC(c4ccc(Cl)cc4)c4cc(Cl)ccc43)CC2)C1=O.O=C(O)/C=C\C(=O)O (configuration not stated) | 15 | 180 | – | 2.9 | – |
| CC(C)N1CCN(CCN2CCN(C3CC(c4cccc(F)c4)c4cc(Cl)ccc43)CC2)C1=O.O=C(O)/C=C\C(=O)O (configuration not stated) | 26 | 970 | – | – | – |
| Cc1ccc(C2CC(N3CCN(CCN4CCN(C(C)C)C4=O)CC3)c3ccc(Cl)cc32)cc1.O=C(O)/C=C\C(=O)O (configuration not stated) | 11 | 60 | – | > 3.5 | – |
| CC(C)N1CCN(CCN2CCN(C3CC(c4ccccc4F)c4cc(Cl)ccc43)CC2)C1=O.O=C(O)/C=C\C(=O)O.O=C(O)/C=C\C(=O)O (configuration not stated) | 3.5 | 670 | – | 2.1 | – |
| Cl.Cl.O=C1OCCN1CCN1CCN(C2CC(c3ccc(F)cc3)c3cc(Cl)ccc32)CC1 (configuration not stated) | 23 | 140 | 550 | 2 | – |
| Cl.Cl.O=C1CCCN1CCN1CCN(C2CC(c3ccc(F)cc3)c3cc(Cl)ccc32)CC1 (configuration not stated) | 10 | 370 | 500 | 2.7 | – |
| OCCN1CCN(C2CC(c3ccc(F)cc3)c3cc(F)ccc32)CC1 (configuration not stated) | 21 | 150 | 1100 | – | 0.35 |
| OCCN1CCN(C2CC(c3ccc(F)cc3)c3ccc(Cl)cc32)CC1 (configuration not stated) | 2.6 | 26 | 20 | 0.039 | – |
| CSc1ccc2c(c1)C(c1ccc(F)cc1)CC2N1CCN(CCN2CCN(C(C)C)C2=O)CC1 (configuration not stated) | 4 | 250 | – | > 3.4 | – |
| OCCN1CCN(C2CC(c3ccc(F)cc3)c3c(Cl)cccc32)CC1 (configuration not stated) | 40 | 30 | 220 | 0.82 | – |
| O=C1NCCN1CCN1CCN(C2CC(c3ccc(F)cc3)c3cc(Cl)ccc32)CC1 (configuration not stated) | 2.9 | 200 | – | 0.34 | – |
| Cl.Cl.Fc1ccc(C2CC(N3CCN(CCN4CCCNC4=S)CC3)c3ccc(F)cc32)cc1 (racemic) | 42 | – | 2900 | – | – |
| Cl.Cl.OCCN1CCN(C2CC(c3ccc(F)cc3)c3cc(Cl)ccc32)CC1 (stereo in doubt; 10) | 25 | 230 | – | – | 0.23 |
| Cl.Cl.Fc1ccc(C2CC(N3CCN(CCN4CCCNC4=S)CC3)c3ccc(Cl)cc32)cc1 (stereo in doubt; (+)-39) | 21 | 350 | 490 | – | – |

Continued, in another order:

| IC50 [2] [nM] | IC50 [3] [nM] | IC50 [4] [nM] | Compound | ED50 [1, 5] [µmol/kg] | ED50 [1] [µM/kg] |
| --- | --- | --- | --- | --- | --- |
| 2.8 | 600 | – | CN1CCN(CCN2CCN(C3CC(c4ccc(F)cc4)c4cc(Cl)ccc43)CC2)C1=O.O=C(O)/C=C\C(=O)O (configuration not stated) | 0.093 | – |
| 1.7 | 110 | 220 | Fc1ccc(C2CC(N3CCN(CCN4CCCN=C4S)CC3)c3ccc(F)cc32)cc1.O=C(O)/C=C\C(=O)O.O=C(O)/C=C\C(=O)O (configuration not stated) | 0.039 | – |
| 3 | 120 | 450 | Cc1ccc2c(c1)C(c1ccc(F)cc1)CC2N1CCN(CCN2CCN(C(C)C)C2=O)CC1.O=C(O)/C=C\C(=O)O.O=C(O)/C=C\C(=O)O (configuration not stated) | 0.2 | – |
| 8.9 | 380 | – | O=C(O)/C=C\C(=O)O.O=C(O)/C=C\C(=O)O.OCCN1CCN(C2CC(c3ccc(F)cc3)c3cc(C(F)(F)F)ccc32)CC1 (configuration not stated) | 1 | – |
| 3.7 | 370 | – | CC(C)N1CCN(CCN2CCN(C3CC(c4ccc(F)cc4)c4cc(C(F)(F)F)ccc43)CC2)C1=O.O=C(O)/C=C\C(=O)O.O=C(O)/C=C\C(=O)O (configuration not stated) | 0.13 | – |
| 12 | 270 | 1100 | Cc1ccc2c(c1)C(c1ccc(F)cc1)CC2N1CCN(CCO)CC1.O=C(O)/C=C\C(=O)O.O=C(O)/C=C\C(=O)O (configuration not stated) | > 2.1 | – |
| 9.9 | 510 | – | CC(C)N1CCN(CCN2CCN(C3CC(c4ccccc4)c4cc(Cl)ccc43)CC2)C1=O.O=C(O)/C=C\C(=O)O.O=C(O)/C=C\C(=O)O (configuration not stated) | 1 | – |
| 2.6 | 240 | – | CCN1CCN(CCN2CCN(C3CC(c4ccc(F)cc4)c4cc(Cl)ccc43)CC2)C1=O.O=C(O)/C=C\C(=O)O.O=C(O)/C=C\C(=O)O (configuration not stated) | 0.042 | – |
| 6.4 | 270 | – | CC(C)N1CCN(CCN2CCN(C3CC(c4ccc(F)cc4)c4cc(Br)ccc43)CC2)C1=O.O=C(O)/C=C\C(=O)O.O=C(O)/C=C\C(=O)O (configuration not stated) | 0.098 | – |
| 19 | 24 | 65 | Cc1nc2sccn2c(=O)c1CCN1CCN(C2CC(c3ccc(F)cc3)c3cc(Cl)ccc32)CC1.O=C(O)/C=C\C(=O)O.O=C(O)/C=C\C(=O)O (configuration not stated) | 1.9 | – |
| 5.6 | 66 | 110 | O=C(O)/C=C\C(=O)O.O=C(O)/C=C\C(=O)O.Oc1nc2ccccc2n1CCN1CCN(C2CC(c3ccc(F)cc3)c3cc(Cl)ccc32)CC1 (configuration not stated) | 0.21 | – |
| 10 | 73 | 160 | O=C(O)/C=C\C(=O)O.O=C(O)/C=C\C(=O)O.O=C1NCCN1CCCN1CCN(C2CC(c3ccc(F)cc3)c3cc(Cl)ccc32)CC1 (configuration not stated) | 0.91 | – |
| 3.8 | 78 | 93 | O=C(O)/C=C\C(=O)O.O=C(O)/C=C\C(=O)O.O=c1[nH]c2ccccc2c(=O)n1CCN1CCN(C2CC(c3ccc(F)cc3)c3cc(Cl)ccc32)CC1 (configuration not stated) | > 3.3 | – |
| 44 | 310 | – | O=C(O)/C=C\C(=O)O.O=C(O)/C=C\C(=O)O.O=C1N(CCN2CCN(C3CC(c4ccc(F)cc4)c4cc(Cl)ccc43)CC2)CCN1c1ccccc1 (configuration not stated) | > 6.7 | – |
| 6.1 | 710 | – | O=C(O)/C=C\C(=O)O.O=C(O)/C=C\C(=O)O.O=C1N(CCO)CCN1CCN1CCN(C2CC(c3ccc(F)cc3)c3cc(Cl)ccc32)CC1 (configuration not stated) | 1.1 | – |
| 1.5 | 170 | 93 | Fc1ccc(C2CC(N3CCN(CCN4CCCN=C4S)CC3)c3ccc(Cl)cc32)cc1.O=C(O)/C=C\C(=O)O.O=C(O)/C=C\C(=O)O (configuration not stated) | 0.048 | – |
| 15 | 38 | 46 | O=C(O)/C=C\C(=O)O.O=C(O)/C=C\C(=O)O.OCCN1CCN(C2CC(c3ccc(F)cc3)c3cccc(Cl)c32)CC1 (configuration not stated) | 1.3 | – |
| 57 | – | 4000 | O=C(O)/C=C\C(=O)O.O=C(O)/C=C\C(=O)O.O=C1NCCCN1CCN1CCN(C2CC(c3ccc(F)cc3)c3cc(F)ccc32)CC1 (single isomer, unassigned; (-)) | – | – |
| 3.9 | 260 | – | CC(C)N1CCN(CCN2CCN(C3CC(c4ccc(F)cc4)c4cc(Cl)ccc43)CC2)C1=O.O=C(O)/C=C\C(=O)O.O=C(O)/C=C\C(=O)O (stereo in doubt; 20) | – | 0.06 |
| 120 | – | 1700 | O=C(O)/C=C\C(=O)O.O=C(O)/C=C\C(=O)O.O=C1NCCCN1CCN1CCN(C2CC(c3ccc(F)cc3)c3cc(Cl)ccc32)CC1 (stereo in doubt; (+)-41) | – | – |
